Results: ChEMBL document CHEMBL4765233, “From Lead to Drug Candidate: Optimization of 3-(Phenylethynyl)-1H-pyrazolo[3,4-d]pyrimidin-4-amine Derivatives as Agents for the Treatment of Triple Negative Breast Cancer” (J Med Chem, 2016)
Active and inactive are the calls of the source. The rule behind the calls is not given here.

Legend:
[1] = biological target: High affinity nerve growth factor receptor (Homo sapiens, UniProt P04629); test: Inhibition of human recombinant TRKA (440 to end residues) using KKKSPGEYVNIEFG as substrate incubated for 40 mins in presence of [gamma33P-ATP] by radiometric scintillation counting analysis
Method in brief: (§1)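 Radiometric kinase assay run as an external profiling service, with ATP at the Km of each kinase. IC50 values are means of two independent experiments.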

Activated CDC42 kinase 1 = Activated CDC42 kinase 1 (Homo sapiens, UniProt Q07912); test: Inhibition of human recombinant ACK1 (1 to 389 residues) using EFPIYDFLPAKKK as substrate incubated for 40 mins in presence of [gamma33P-ATP] by radiometric scintillation counting analysis; method in brief: as §1
L02 = test: Cytotoxicity against human L02 cells assessed as reduction in cell viability incubated for 72 hrs by MTT assay; assay type: cell-based; settings: L02, 72 h
Method in brief: (§2)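 MTT viability assay. ATCC cell lines were grown in designated medium with 10% FBS at 37 °C, 5% CO2. Cells seeded at 1500−30000 per well and incubated 24 h, then exposed to compound (0−10 μg/mL) for 72 h. MTT added for 2−4 h. Formazan dissolved in DMSO (adherent) or acidified SDS overnight (suspension), absorbance read at 570 nm. Triplicates; IC50 calculated.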

MDA-MB-231 [2] = test: Induction of apoptosis in human MDA-MB-231 cells assessed as late apoptotic cells at 0.01 uM incubated for 24 hrs by annexin V-FITC and propidium iodide staining based flow cytometry analysis (reference value: 0.85 %); assay type: functional
[3] = Acute toxicity in Sprague-Dawley rat assessed as histopathological changes in spleen at 100 mg/kg, po administered as single dose measured after 24 hrs by H and E staining based light microscope analysis; assay type: organism-based; settings: in vivo
Method in brief: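 Sprague-Dawley rats received a single oral dose of 100 mg/kg in sterile water with 25% (v/v) PEG400 plus 5% DMSO. Organs were examined by histology and immunohistochemistry for pathological changes. Behaviour and side effects were checked daily.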

[4] = biological target: Mitogen-activated protein kinase 1 (Homo sapiens, UniProt P28482); test: Inhibition of human full length recombinant ERK2 using myelin basic protein as substrate incubated for 40 mins in presence of [gamma33P-ATP] by radiometric scintillation counting analysis
MDA-MB-231 [5] = test: Antitumor activity against human MDA-MB-231 cells xenografted in SCID mouse assessed as tumor growth inhibition at 40 mg/kg, po qd for 15 days and measured every 3 days; assay type: functional; settings: MDA-MB-231, po, 360 h, time 15 day
Method in brief: (§3)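 SCID mice (5−6 weeks) injected subcutaneously with 100 μL of cells at 5 × 10^7/mL. At 150−200 mm3 mice randomized, 6 per group. Oral compounds given in water with 25% PEG400 plus 5% DMSO; paclitaxel given 10 mg/kg/week iv. Tumor volume a×b²/2 and body weight measured every 3 days. Inhibition rate (c−d)/c×100% against vehicle control.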

[6] = AUC (0 to infinity) in Sprague-Dawley rat at 10 mg/kg, po administered via gavage by LC-MS analysis; assay type: ADME, organism-based; design: time infinity, route oral, dose 10 mg/kg; settings: in vivo
MDA-MB-231 [7] = test: Antiproliferative activity against human MDA-MB-231 cells assessed as reduction in cell viability incubated for 72 hrs by MTT assay; assay type: functional, cell-based; settings: MDA-MB-231, 72 h; method in brief: as §2
Ephrin type-A receptor 7 = Ephrin type-A receptor 7 (Homo sapiens, UniProt Q15375); test: Inhibition of human recombinant EPHA7 (613 to 909 residues) using KTFCGTPEYLAPEVRREPRILSEEEQEMFRDFDYIADWC incubated for 40 mins in presence of [gamma33P-ATP] by radiometric scintillation counting analysis; method in brief: as §1
[8] = Metabolic stability in monkey liver microsomes assessed as parent compound remaining at 1 uM measured after 60 mins in presence of NADPH by HPLC-MS/MS analysis; assay type: ADME, Macaca mulatta, Microsome; settings: rhesus monkey, read-out: Stabilty
Method in brief: (§4)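 Compound at 1 μM incubated with 0.5 mg/mL liver microsomes and 1 mM NADPH. Samples taken at 0, 10, 15, 30, 45 and 60 min and quenched with acetonitrile. After centrifugation, supernatant analysed by HPLC-MS/MS, with percent parent remaining relative to the 0 min area.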

MDA-MB-231 [9] = test: Induction of apoptosis in human MDA-MB-231 cells assessed as live cells at 0.1 uM incubated for 24 hrs by annexin V-FITC and propidium iodide staining based flow cytometry analysis (reference value: 96.95 %); assay type: functional
MDA-MB-231 [10] = test: Induction of apoptosis in human MDA-MB-231 cells assessed as early apoptotic cells at 0.03 uM incubated for 24 hrs by annexin V-FITC and propidium iodide staining based flow cytometry analysis (reference value: 2 %); assay type: functional
[11] = biological target: Proto-oncogene tyrosine-protein kinase Src (Homo sapiens) (UniProt P12931); test: Inhibition of Src in human MDA-MB-231 cells assessed as inhibition of STAT3 phosphorylation at 0.1 to 0.3 uM incubated for 20 hrs by Western blot analysis; assay type: cell-based; settings: dose 0.1-0.3 µM
Method in brief: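 MDA-MB-231 cells treated with a series of concentrations for 20 h at 37 °C. Cells washed with ice-cold saline and lysed in RIPA buffer with protease cocktail. Lysates cleared at 12000 rpm for 10 min at 4 °C and protein quantified by Bradford. Equal protein separated by SDS-PAGE, transferred to PVDF and probed with antibodies.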

MDA-MB-231 [12] = test: Antitumor activity against human MDA-MB-231 cells xenografted in SCID mouse assessed as tumor growth inhibition at 40 mg/kg, po qd for 21 days and measured every 3 days; assay type: functional; settings: MDA-MB-231, po, 504 h, time 21 day; method in brief: as §3
[13] = Metabolic stability in human liver microsomes assessed as parent compound remaining at 1 uM measured after 60 mins in presence of NADPH by HPLC-MS/MS analysis; assay type: ADME, Microsome; settings: read-out: Stabilty; method in brief: as §4
A-375 = test: Antiproliferative activity against human A-375 cells assessed as reduction in cell viability incubated for 72 hrs by MTT assay; assay type: functional, cell-based; settings: A-375, 72 h; method in brief: as §2
MDA-MB-231 [14] = test: Inhibition of tumor mitotic index in SCID mouse xenografted with human MDA-MB-231 cells assessed as reduction in Ki67 expression at 40 mg/kg, po QD for 21 days by immunohistochemical staining analysis; assay type: functional, organism-based; settings: dose 40.0 mg/kg/day, time 21.0 day
Method in brief: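 SCID mice carried subcutaneous MDA-MB-231 xenografts (5 × 10^6 cells in 100 μL). Oral dosing in water with 25% PEG400 and 5% DMSO began at 150–200 mm3. Tumours were removed at the end of study, formalin-fixed and paraffin-embedded, then immunostained.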

[15] = biological target: Ribosomal protein S6 kinase alpha-1 (Homo sapiens, UniProt Q15418); test: Inhibition of human full length recombinant RSK1 using KKKNRTLSVA as substrate incubated for 40 mins in presence of [gamma33P-ATP] by radiometric scintillation counting analysis; method in brief: as §1
[16] = Acute toxicity in male Sprague-Dawley rat assessed as increase in body weight at 200 mg/kg, po administered as single dose measured after day 9 and monitored every 3 days; assay type: organism-based; settings: in vivo, 72 h, time >9 day
Method in brief: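 Sprague-Dawley rats (n = 3) received a single oral dose of 200 mg/kg in sterile water with 25% (v/v) PEG400 plus 5% DMSO. Behaviour and side effects were monitored daily, and average body weight was measured every 3 days.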

DU-145 = test: Antiproliferative activity against human DU-145 cells assessed as reduction in cell viability incubated for 72 hrs by MTT assay; assay type: functional, cell-based; settings: DU-145, 72 h; method in brief: as §2

Chain of Mitogen-activated protein kinase 1 (P28482 whole entry): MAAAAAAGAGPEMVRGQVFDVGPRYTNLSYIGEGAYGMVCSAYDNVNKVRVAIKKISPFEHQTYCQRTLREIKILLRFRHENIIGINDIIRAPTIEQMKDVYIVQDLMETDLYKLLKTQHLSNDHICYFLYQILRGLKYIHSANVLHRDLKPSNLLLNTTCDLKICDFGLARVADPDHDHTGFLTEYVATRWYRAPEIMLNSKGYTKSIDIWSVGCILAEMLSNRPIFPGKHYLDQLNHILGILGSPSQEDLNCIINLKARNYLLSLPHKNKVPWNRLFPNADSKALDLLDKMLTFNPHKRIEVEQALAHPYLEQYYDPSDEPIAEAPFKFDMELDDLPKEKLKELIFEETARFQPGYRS
Chain of Ephrin type-A receptor 7 (Q15375 whole entry, the tested form may be a part): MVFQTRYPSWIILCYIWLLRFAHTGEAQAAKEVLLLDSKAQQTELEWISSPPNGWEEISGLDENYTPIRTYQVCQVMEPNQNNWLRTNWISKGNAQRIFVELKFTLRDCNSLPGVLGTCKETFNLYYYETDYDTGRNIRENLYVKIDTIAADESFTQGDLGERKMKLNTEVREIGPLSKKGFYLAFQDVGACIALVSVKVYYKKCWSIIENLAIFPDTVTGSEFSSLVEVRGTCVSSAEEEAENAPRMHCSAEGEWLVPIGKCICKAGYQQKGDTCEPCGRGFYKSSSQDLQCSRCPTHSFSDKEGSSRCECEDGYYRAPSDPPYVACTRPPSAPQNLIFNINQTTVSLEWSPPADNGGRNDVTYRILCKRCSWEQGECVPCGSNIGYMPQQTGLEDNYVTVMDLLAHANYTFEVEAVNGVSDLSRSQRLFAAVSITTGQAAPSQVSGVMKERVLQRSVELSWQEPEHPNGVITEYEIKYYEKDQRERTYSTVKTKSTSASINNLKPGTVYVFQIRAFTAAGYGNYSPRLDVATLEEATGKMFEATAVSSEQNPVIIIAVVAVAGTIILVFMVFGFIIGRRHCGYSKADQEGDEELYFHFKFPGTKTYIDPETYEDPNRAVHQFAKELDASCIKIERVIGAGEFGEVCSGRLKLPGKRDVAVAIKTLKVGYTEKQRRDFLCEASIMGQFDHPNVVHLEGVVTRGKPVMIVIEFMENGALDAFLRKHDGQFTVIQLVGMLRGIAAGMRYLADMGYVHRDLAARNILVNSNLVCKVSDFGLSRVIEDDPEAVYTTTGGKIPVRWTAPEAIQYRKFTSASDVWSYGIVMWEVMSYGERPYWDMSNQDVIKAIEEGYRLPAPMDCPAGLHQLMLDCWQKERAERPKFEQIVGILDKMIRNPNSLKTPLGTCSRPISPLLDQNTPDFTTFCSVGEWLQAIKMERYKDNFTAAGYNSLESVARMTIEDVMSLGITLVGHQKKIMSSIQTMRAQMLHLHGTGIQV
Chain of Ribosomal protein S6 kinase alpha-1 (Q15418 whole entry): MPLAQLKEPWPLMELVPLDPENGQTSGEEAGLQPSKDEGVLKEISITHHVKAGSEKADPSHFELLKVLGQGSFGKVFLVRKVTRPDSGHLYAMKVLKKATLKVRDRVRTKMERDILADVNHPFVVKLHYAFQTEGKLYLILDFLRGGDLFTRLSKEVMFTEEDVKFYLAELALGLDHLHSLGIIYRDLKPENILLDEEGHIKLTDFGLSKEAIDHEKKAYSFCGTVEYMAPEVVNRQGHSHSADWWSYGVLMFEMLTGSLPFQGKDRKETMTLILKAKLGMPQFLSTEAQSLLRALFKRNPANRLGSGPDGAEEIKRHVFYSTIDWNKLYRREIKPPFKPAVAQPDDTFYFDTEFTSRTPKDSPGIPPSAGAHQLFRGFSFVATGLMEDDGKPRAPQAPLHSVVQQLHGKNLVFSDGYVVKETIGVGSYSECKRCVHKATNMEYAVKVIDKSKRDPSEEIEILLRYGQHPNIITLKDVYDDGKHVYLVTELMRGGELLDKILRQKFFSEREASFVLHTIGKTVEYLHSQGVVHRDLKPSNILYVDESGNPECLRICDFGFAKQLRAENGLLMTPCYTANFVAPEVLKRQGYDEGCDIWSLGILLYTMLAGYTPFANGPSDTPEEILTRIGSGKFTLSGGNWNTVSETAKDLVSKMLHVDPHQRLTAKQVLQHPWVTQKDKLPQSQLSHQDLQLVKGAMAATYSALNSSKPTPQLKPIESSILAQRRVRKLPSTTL
Chain of Proto-oncogene tyrosine-protein kinase Src (Homo sapiens) (P12931 2-536 limits assumed): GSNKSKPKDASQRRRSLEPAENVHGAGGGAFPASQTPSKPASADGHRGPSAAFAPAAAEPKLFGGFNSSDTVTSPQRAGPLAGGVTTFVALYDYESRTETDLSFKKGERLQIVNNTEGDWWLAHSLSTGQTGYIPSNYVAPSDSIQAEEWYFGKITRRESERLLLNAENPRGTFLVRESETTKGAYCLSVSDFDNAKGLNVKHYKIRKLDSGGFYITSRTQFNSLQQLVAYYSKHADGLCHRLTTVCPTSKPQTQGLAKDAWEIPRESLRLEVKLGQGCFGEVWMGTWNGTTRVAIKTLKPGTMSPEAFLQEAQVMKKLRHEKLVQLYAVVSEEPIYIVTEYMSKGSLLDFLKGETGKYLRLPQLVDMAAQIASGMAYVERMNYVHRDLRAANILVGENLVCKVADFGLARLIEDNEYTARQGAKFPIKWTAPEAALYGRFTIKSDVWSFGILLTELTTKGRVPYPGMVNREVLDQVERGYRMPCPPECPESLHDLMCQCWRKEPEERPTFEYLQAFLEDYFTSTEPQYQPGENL
Chain of High affinity nerve growth factor receptor (P04629 whole entry): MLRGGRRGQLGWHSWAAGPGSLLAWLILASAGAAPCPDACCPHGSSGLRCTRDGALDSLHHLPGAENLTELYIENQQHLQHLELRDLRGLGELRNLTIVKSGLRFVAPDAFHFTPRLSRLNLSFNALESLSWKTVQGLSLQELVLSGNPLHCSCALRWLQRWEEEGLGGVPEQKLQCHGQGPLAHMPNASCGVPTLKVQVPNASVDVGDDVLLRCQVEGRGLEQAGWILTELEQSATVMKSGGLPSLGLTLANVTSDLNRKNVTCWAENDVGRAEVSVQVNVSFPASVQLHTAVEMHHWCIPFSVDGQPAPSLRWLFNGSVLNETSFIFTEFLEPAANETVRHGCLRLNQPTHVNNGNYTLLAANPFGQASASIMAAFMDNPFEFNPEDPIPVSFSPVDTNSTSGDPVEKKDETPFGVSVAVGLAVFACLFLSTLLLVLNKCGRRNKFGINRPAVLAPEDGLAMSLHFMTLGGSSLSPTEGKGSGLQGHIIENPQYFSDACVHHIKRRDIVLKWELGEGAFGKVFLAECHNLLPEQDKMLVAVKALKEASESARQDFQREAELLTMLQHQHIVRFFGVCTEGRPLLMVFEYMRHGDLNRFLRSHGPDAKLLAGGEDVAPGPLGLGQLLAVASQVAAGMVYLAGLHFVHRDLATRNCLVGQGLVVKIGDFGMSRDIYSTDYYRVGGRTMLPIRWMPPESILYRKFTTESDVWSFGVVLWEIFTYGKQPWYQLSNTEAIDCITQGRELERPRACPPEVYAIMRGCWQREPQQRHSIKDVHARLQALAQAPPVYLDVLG
Chain of Activated CDC42 kinase 1 (Q07912 whole entry, the tested form may be a part): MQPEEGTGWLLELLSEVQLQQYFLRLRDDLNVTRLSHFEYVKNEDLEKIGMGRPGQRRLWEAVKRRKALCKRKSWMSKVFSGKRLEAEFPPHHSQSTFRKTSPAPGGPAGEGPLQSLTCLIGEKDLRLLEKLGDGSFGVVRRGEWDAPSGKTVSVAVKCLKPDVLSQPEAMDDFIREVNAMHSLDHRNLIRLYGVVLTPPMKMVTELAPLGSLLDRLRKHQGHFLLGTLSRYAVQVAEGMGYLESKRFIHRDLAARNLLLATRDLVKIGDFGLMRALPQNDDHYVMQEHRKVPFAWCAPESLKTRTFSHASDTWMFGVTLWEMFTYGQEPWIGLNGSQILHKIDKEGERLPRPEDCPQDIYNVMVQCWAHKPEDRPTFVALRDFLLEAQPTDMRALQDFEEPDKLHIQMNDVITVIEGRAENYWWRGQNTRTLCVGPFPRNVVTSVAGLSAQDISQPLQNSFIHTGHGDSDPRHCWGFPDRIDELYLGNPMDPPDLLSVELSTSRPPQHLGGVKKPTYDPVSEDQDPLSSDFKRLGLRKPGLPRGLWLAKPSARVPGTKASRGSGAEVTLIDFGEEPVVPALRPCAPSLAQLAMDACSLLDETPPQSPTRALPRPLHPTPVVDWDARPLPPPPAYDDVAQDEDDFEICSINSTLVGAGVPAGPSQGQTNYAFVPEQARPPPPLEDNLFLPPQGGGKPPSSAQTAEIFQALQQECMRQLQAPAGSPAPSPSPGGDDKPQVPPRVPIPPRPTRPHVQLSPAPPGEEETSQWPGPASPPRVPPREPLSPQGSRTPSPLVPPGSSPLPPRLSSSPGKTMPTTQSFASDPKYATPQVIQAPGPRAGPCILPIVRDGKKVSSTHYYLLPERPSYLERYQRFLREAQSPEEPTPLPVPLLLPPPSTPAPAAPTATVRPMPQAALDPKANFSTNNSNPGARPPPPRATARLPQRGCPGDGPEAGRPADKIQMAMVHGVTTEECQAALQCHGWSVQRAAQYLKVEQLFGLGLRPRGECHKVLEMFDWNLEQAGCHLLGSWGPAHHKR

For `Cc1ccc(NC(=O)c2ccc(C)c(C(F)(F)F)c2)cc1C#Cc1nn([C@H]2CC[C@H](O)CC2)c2ncnc(N)c12`, the IC50 [1] was > 10000 nM, the IC50 (Activated CDC42 kinase 1) was 175 nM and the IC50 (L02) was > 10000 nM. For the same compound, the Activity (MDA-MB-231 [2]) was 3.23%, the Activity [3] was “Non-Toxic” and the IC50 [4] was > 10000 nM. For the same compound, the inhibition in vivo at 40 mg/kg/day (MDA-MB-231 [5]) was 96.2%, the AUC(0-inf) [6] was 2950 ng·h/mL and the IC50 (MDA-MB-231 [7]) was 30 nM. For the same compound, the IC50 (Ephrin type-A receptor 7) was 143 nM, the remaining at 1 h, 1 µM [8] was > 90% and the Activity (MDA-MB-231 [9]) was 67.94%. For the same compound, the Activity (MDA-MB-231 [10]) was 8.02%, the inhibition [11] was “Active” and the inhibition in vivo at 40 mg/kg/day (MDA-MB-231 [12]) was 100%. The remaining at 1 h, 1 µM [13] was > 90%, the IC50 (A-375) was 31 nM and the inhibition (MDA-MB-231 [14]) was “Active”. The IC50 [15] was 559 nM, the Activity [16] was “Non-Toxic” and the IC50 (DU-145) was > 10000 nM.
